Key:
β2AR = settings: cited from earlier work
HASM cells = experiment: Magnetic twisting cytometry, HASM cell stiffness; format: cell-based, human; settings: 10 μM ISO
In short: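 Magnetic twisting cytometry: integrin-anchored beads on serum-deprived, post-confluent HASM cells from nonasthma donors, plated at 30,000 cells/cm² on collagen I and kept serum-free for 24 h. Cells were pretreated ± 1 μM test compound for 30 min. […] Stiffness was normalized to each cell's baseline; linear mixed-effect model on log data; 463 to 473 cells.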

Row | SMILES | allosteric modulator activity at the β2AR (β2AR) | time to peak relaxation (HASM cells)
1 | Nc1nc(Nc2ccccc2)nc2ccc(Br)cc12 [AS408] | NAM for both ISO-mediated cAMP production and β-arrestin recruitment | –
2 | CC(C)NCC(O)c1ccc(O)c(O)c1 (centres unmarked) [ISO, isoproterenol] | – | 4 to 5 min

— paper PMC10401000 (Proceedings of the National Academy of Sciences of the …, 2023)
